Measurements published in ChEMBL document CHEMBL1121548, “Structure-activity relationships of pyrrole amidine antiviral antibiotics. 2. Preparation of mono- and tripyrrole derivatives of congocidine” (1980).

Tests used:
BSC-1 = assay: Evaluation of titer of virus progeny produced in untreated infected cells and in cells treated with the compound by plaque assay on BSC-1 cells.; format: functional, Cercopithecidae; design: concentration or dose not given beside the values
In short: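 HSV type 1-infected cell cultures were exposed to drug at the maximal nontoxic concentration. Toxicity means cell death within 2 days of drug incubation at 37 °C; the maximal nontoxic level is the concentration whose twofold increase causes toxicity. Progeny virus titer was determined by plaque assay on BSC-1 cells. Yield is expressed as a percentage of the untreated infected-cell yield (taken as 100%).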

Nucleic Acid [1] = assay: In vitro ability to inhibit HSV DNA polymerase activity in vitro using activated calf thymus DNA as atemplate at dose 100 ug/mL; format: nucleic-acid assay; settings: herpes simplex virus
Nucleic Acid [2] = assay: In vitro ability to inhibit HSV DNA polymerase activity in vitro using activated calf thymus DNA as atemplate at dose 200 ug/mL; format: nucleic-acid assay; settings: herpes simplex virus
Nucleic Acid [3] = assay: In vitro ability to inhibit HSV DNA polymerase activity in vitro using activated calf thymus DNA as atemplate at dose 25 ug/mL; format: nucleic-acid assay; settings: herpes simplex virus
Nucleic Acid [4] = assay: In vitro ability to inhibit HSV DNA polymerase activity in vitro using activated calf thymus DNA as atemplate at dose 400 ug/mL; format: nucleic-acid assay; settings: herpes simplex virus
Nucleic Acid [5] = assay: In vitro ability to inhibit HSV DNA polymerase activity in vitro using activated calf thymus DNA as atemplate at dose 50 ug/mL; format: nucleic-acid assay; settings: herpes simplex virus
Human alphaherpesvirus 1 [6] = assay: Compound were tested for their ability to inhibit HSV replication at their maximal nontoxic concentration; settings: herpes simplex virus
Human alphaherpesvirus 1 [7] = assay: In vitro ability to inhibit synthesis of herpes simplex virus (HSV) DNA in isolated nuclei at dose 50 ug/mL
Human alphaherpesvirus 1 [8] = assay: In vitro ability to inhibit synthesis of herpes simplex virus (HSV) DNA in isolated nuclei at dose 25 ug/mL
Human alphaherpesvirus 1 [9] = assay: In vitro ability to inhibit synthesis of herpes simplex virus (HSV) DNA in isolated nuclei at dose 100 ug/mL
Human alphaherpesvirus 1 [10] = assay: In vitro ability to inhibit synthesis of herpes simplex virus (HSV) DNA in isolated nuclei at dose 400 ug/mL
Human alphaherpesvirus 1 [11] = assay: In vitro ability to inhibit synthesis of herpes simplex virus (HSV) DNA in isolated nuclei at dose 200 ug/mL
Human alphaherpesvirus 2 = assay: Compound were tested for their ability to inhibit HSV replication at their maximal nontoxic concentration; 400 ug/mL of the drug was not toxic; format: functional, organism-based; settings: herpes simplex virus

| SMILES | Inhibition (BSC-1) | inhibition (Nucleic Acid [1]) | inhibition (Nucleic Acid [2]) | inhibition (Nucleic Acid [3]) | inhibition (Nucleic Acid [4]) | inhibition (Nucleic Acid [5]) | Concentration (Human alphaherpesvirus 1 [6]) | inhibition at 50 µg/mL (Human alphaherpesvirus 1 [7]) | inhibition at 25 µg/mL (Human alphaherpesvirus 1 [8]) | inhibition at 100 µg/mL (Human alphaherpesvirus 1 [9]) | inhibition at 400 µg/mL (Human alphaherpesvirus 1 [10]) | inhibition at 200 µg/mL (Human alphaherpesvirus 1 [11]) | Concentration (Human alphaherpesvirus 2) |
| --- | --- | --- | --- | --- | --- | --- | --- | --- | --- | --- | --- | --- | --- |
| Cl.Cl.Cn1cc(NC(=O)c2cc(NC(=O)c3cc(NC(=O)CN=C(N)N)cn3C)cn2C)cc1C(=O)NCCC(=N)N | 99.7% | 93% | 94% | 25% | 99% | 64% | 25 µg/mL | 84% | 78% | 92% | 97% | 97% |  |
| Cl.Cl.Cn1cc(NC(=O)c2cc(NC(=O)c3cc(NC(=O)CN=C(N)N)cn3C)cn2C)cc1C(=O)NCC(=N)N | 99.7% | 89% | 99% | 39% | 99% | 83% | 100 µg/mL |  |  |  |  |  |  |
| Cl.Cl.Cn1cc(NC(=O)c2cc(NC(=O)CNC(=N)N)cn2C)cc1C(=O)NCCC(=N)N [CONGOCIDINE] | 98.1% | 78% | 90% | 30% | 93% | 61% | 5 µg/mL | 67% | 64% | 61% | 88% | 71% |  |
| CC(CC(=N)N)NC(=O)c1cc(NC(=O)c2cc(NC(=O)c3cc(NC(=O)CN=C(N)N)cn3C)cn2C)cn1C.Cl.Cl (stereo not drawn) | 99.3% | 83% | 96% | 26% | 97% | 59% | 10 µg/mL | 73% | 56% | 83% | 97% | 91% |  |
| Cl.Cn1cc(NC(=O)c2cc(NC(=O)c3cc(NC(=O)CN=C(N)N)cn3C)cn2C)cc1C(=O)NCCC#N | 93.14% | 68% | 79% | 12% | 91% | 35% | 50 µg/mL | 68% | 56% |  | 89% | 87% |  |
| CC(CC#N)NC(=O)c1cc(NC(=O)c2cc(NC(=O)c3cc(NC(=O)CN=C(N)N)cn3C)cn2C)cn1C.Cl (stereo not drawn) | 90.9% |  |  |  |  |  |  |  |  |  |  |  | > 400 µg/mL |
| Cl.Cl.Cn1cc(NC(=O)c2cc(NC(=O)c3cc(NC=O)cn3C)cn2C)cc1C(=O)NCCC(=N)N | 99.7% | 85% | 98% | 20% | 99% | 62% | 25 µg/mL | 85% | 79% | 89% | 98% | 95% |  |
